One block for each compound: values may come before it. Active and inactive are the calls of the source. The calls are words filed in the database; no cut-off is given here.
How the values were obtained:
[1] = system: Thoracic aorta; experiment: Vasorelaxing effect in endothelium-denuded Wistar rat thoracic aorta ring assessed as reduction in KCl-induced contractile tone at 1 mM relative to KCl; format: functional
[2] = system: Thoracic aorta; experiment: Vasorelaxing effect in endothelium-denuded Wistar rat thoracic aorta ring assessed as reduction in KCl-induced contractile tone; format: functional, tissue-based
[3] = system: HSMC; experiment: Induction of membrane hyperpolarization in HSMC at 10 uM measured every 2.5 mins for 40 mins by DiBac4(3) dye based spectrofluorometric method; format: functional, cell-based; conditions: Homo sapiens
Method in brief: (§1)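 Human aortic smooth muscle cells were grown in Medium 231 with SMGS at 37 °C, 5% CO2, and seeded at 72×10^3/well on gelatin 24 h before use. Cells were loaded 1 h with DiBac4(3) 2.5 µM in HEPES buffer, pH 7.4, at room temperature. Fluorescence (ex 488/em 520 nm) was read every 2.5 min for 40 min. (Ft-F0)/F0 was calculated, and AUC expressed as % of the NS1619 10 µM response. Six experiments ×6 replicates.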

[4] = Drug metabolism in HSMC assessed as H2S release at 300 uM by WSP1 dye based spectrofluorometric method; format: ADME, cell-based; conditions: human
Method in brief: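 HASMCs seeded at 30000/well on gelatine-coated culture slides; after 24 h, loaded with 100 µM WSP-1 for 30 min. Dye solution replaced by compound in HEPES-buffered saline, pH 7.4, without added thiols. H2S-evoked fluorescence (λ 465–515 nm) was read by spectrofluorometer over 1 h and expressed as fluorescence index.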

[5] = Drug metabolism in HSMC assessed as H2S release at 300 uM by WSP1/propidium iodide staining based fluorescence microscopic method; format: ADME, cell-based; conditions: human
Method in brief: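 HASMCs on gelatine-coated culture slides were loaded with 100 µM WSP-1 for 30 min, then incubated with compound in HEPES-buffered saline for 1 h. Cells were washed, fixed in Bouin solution for 10 min, washed twice and counterstained with propidium iodide for nuclei. Green WSP-1 fluorescence was examined by fluorescence microscopy.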

[6] = system: Rattus norvegicus; experiment: Antihypertensive activity in Wistar rat model of L-NAME-induced hypertension assessed as decrease in basal systolic blood pressure at 133 umol/kg, ip measured at 5 mins interval for 30 mins relative to control; format: functional; parameters: scale not given: the % may be the effect or the level left
Method in brief: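 Male 12-week-old normotensive Wistar rats (250 g), anaesthetized with sodium thiopental 60 mg/Kg. Tails warmed under an IR lamp for 15 min, and systolic pressure read by tail-cuff. Baseline taken, then L-NAME 100 mg/Kg i.p. given and pressure monitored 20 min. Test agent given i.p. in DMSO vehicle (0.33 ml/Kg). Read-outs taken every 5 min over 30 min and averaged, as % of the L-NAME-raised Psys. 6 rats/group.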

[7] = system: Heart; experiment: Protection against angiotensin2-induced reduction in coronary flow in Langendorff perfused Wistar rat heart assessed as increase in coronary flow at 300 uM after 20 mins relative to control; format: functional; parameters: scale not given: the % may be the effect or the level left
Method in brief: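 Langendorff-perfused hearts were equilibrated for 20 min. Coronary spasm was induced with angiotensin II 0.1 µM, kept in the perfusate throughout. Compound (300 µM) or vehicle was then added to the perfusate for 20 min. Coronary flow was expressed as % of the mean of three basal readings. Hearts from 6-9 animals/group; mean ± SE.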

[8] = Induction of intracellular cGMP level in sodium nitroprusside pretreated HSMC at 300 uM after 20 mins by ELISA (reference value: 0.446 +/- 0.005 pmol/ml); format: functional, Homo sapiens
[9] = Drug metabolism in HSMC assessed as H2S release at 1 mM by WSP1 dye based spectrofluorometric method; format: ADME, cell-based; conditions: human, 1000 µM, TDE = time-dependent effect
Method in brief: (§2)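 Human aortic smooth muscle cells were seeded on gelatin-coated slides (30000/well). After 24 h they were loaded with WSP-1 (100 µM) for 30 min, and the supernatant was replaced by compound in HEPES standard buffer (pH 7.4). Fluorescence (λ 465-515 nm) was followed for 1 h and expressed as fluorescence index. Reference donor was used at 300 µM. Data are mean ± SE.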

[10] = system: HSMC; experiment: Induction of membrane hyperpolarization in HSMC measured every 2.5 mins for 40 mins by DiBac4(3) dye based spectrofluorometric method; format: functional, cell-based; conditions: Homo sapiens; method in brief: as §1
[11] = system: HSMC; experiment: Induction of intracellular cGMP level in HSMC at 300 uM after 20 mins by ELISA; format: functional, cell-based; conditions: Homo sapiens
[12] = Induction of membrane hyperpolarization in HSMC at 1 mM measured every 2.5 mins for 40 mins by DiBac4(3) dye based spectrofluorometric method relative to NS1619; format: functional, Homo sapiens; method in brief: as §1
[13] = Cytotoxicity in HSMC assessed as cell damage at 300 uM by propidium iodide staining based fluorescence microscopic method; conditions: human
Method in brief: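 WSP-1-loaded human aortic smooth muscle cells were incubated with compound for 1 h. Cells were then washed, fixed in Bouin solution for 10 min, and washed twice. Nuclei were stained with propidium iodide, and slides were examined by fluorescence microscopy.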

[14] = Drug metabolism in HSMC assessed as H2S release by measuring increase in fluorescence intensity at 1 mM after 1 hr by WSP1 dye based spectrofluorometric method relative to DADS; format: ADME, cell-based; conditions: human, 1000 µM; method in brief: as §2

SMILES: N=C(SCc1ccccc1)c1ccccc1
Emax at 1000 µM [1]: 86.5%
IC50 [2]: 427 µM

SMILES: O=c1[nH]c2cc(C(F)(F)F)ccc2n1-c1cc(C(F)(F)F)ccc1O
Activity [3]: Active

SMILES: C=CCSSCC=C [DIALLYLDISULFIDE]
Drug metabolism [4]: Metabolite_Detected
Drug metabolism [5]: Metabolite_Detected
Activity [6]: 39%
Emax at 1000 µM [1]: 41.7%

SMILES: N=C(Sc1ccccc1)c1cccs1
Activity [7]: inactive
Activity [8]: 0.667 pmol/mL
Drug metabolism [9]: Tde
Activity [13]: Toxic
Activity [10]: Dose-dependent effect
Activity [6]: inactive
Emax at 1000 µM [1]: 99.7%
Activity [11]: inactive
fold change (FC) [14]: 50
IC50 [2]: 631 µM
Activity [12]: 36%

SMILES: N=C(SCc1ccccc1)c1ccc(O)cc1
Emax at 1000 µM [1]: 82.1%
IC50 [2]: 490 µM

SMILES: N=C(SCc1ccc2ccccc2c1)c1cccs1
Emax at 1000 µM [1]: 20.4%

Second part, led by results:

IC50 [2]: 263 µM
SMILES: N=C(SCc1ccccc1)c1cccs1
Emax at 1000 µM [1]: 89.9%

IC50 [2]: 347 µM
SMILES: Oc1ccc(C(=S)NCc2ccccc2)cc1
Emax at 1000 µM [1]: 88.2%

IC50 [2]: 162 µM
SMILES: S=C(NCc1ccccc1)c1ccccc1
Emax at 1000 µM [1]: 92.7%

Drug metabolism [5]: Metabolite_Detected
Drug metabolism [9]: Tde
IC50 [2]: 257 µM
SMILES: COc1ccc(C(=N)SCc2ccccc2)cc1
Activity [7]: <=165%
Activity [8]: 0.489 pmol/mL
Activity [10]: Dose-dependent effect
Activity [6]: 36%
Emax at 1000 µM [1]: 89.9%
Activity [11]: inactive
Activity [12]: 149%

IC50 [2]: 240 µM
SMILES: S=C(NCc1ccccc1)c1cccs1
Emax at 1000 µM [1]: 91.7%

IC50 [2]: 129 µM
SMILES: COc1ccc(C(=S)NCc2ccccc2)cc1
Emax at 1000 µM [1]: 96.8%
